ChEMBL document CHEMBL4184106, “Discovering alkylamide derivatives of bexarotene as new therapeutic agents against triple-negative breast cancer” (Bioorg Med Chem Lett, 2018)

How the values were obtained:
MCF7 [1] = experiment: Inhibition of mammosphere formation in human MCF7 cells assessed as ratio of C-Myc to beta actin level at 5 uM by Western blot analysis (Rvb= 1); format: functional
Method in brief: (§1)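 Post-treatment cell lysates were probed by Western blot for CSC markers, with β-actin as the loading control. Band densitometry was normalized to DMSO-treated samples.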

MCF7 [2] = experiment: Cytotoxicity against human MCF7 cells assessed as reduction in cell viability at 5 uM by MTT assay; format: functional
MDA-MB-231 [3] = experiment: Cytotoxicity against human MDA-MB-231 cells assessed as reduction in cell viability at 5 uM by MTT assay; format: functional
MDA-MB-231 [4] = experiment: Cytotoxicity against human MDA-MB-231 cells assessed as reduction in cell viability by MTT assay; format: functional, cell-based
BT-549 [5] = experiment: Cytotoxicity against human BT549 cells assessed as reduction in cell viability by MTT assay; format: functional, cell-based
MDA-MB-231 [6] = experiment: Induction of apoptosis in human MDA-MB-231 cells assessed as ratio of cleaved caspase-3 to beta-actin level at 5 uM by western blot analysis (reference value: 1); format: functional
BT-549 [7] = experiment: Induction of apoptosis in human BT549 cells assessed as ratio of cleaved caspase-3 to beta-actin level at 5 uM by western blot analysis (reference value: 1); format: functional
MCF-10A [8] = experiment: Induction of apoptosis in human MCF10A cells assessed as ratio of cleaved caspase-8 to beta-actin level at 5 uM by western blot analysis (reference value: 1); format: cell-based
MCF-10A [9] = experiment: Induction of apoptosis in human MCF10A cells assessed as ratio of cleaved caspase-9 to beta-actin level at 5 uM by western blot analysis (reference value: 1); format: cell-based
MCF7 [10] = experiment: Induction of apoptosis in human MCF7 cells assessed as ratio of cleaved caspase-9 to beta-actin level at 5 uM by western blot analysis (reference value: 1); format: functional
MDA-MB-231 [11] = experiment: Induction of apoptosis in nuclear fractions of human MDA-MB-231 cells assessed as ratio of cleaved PARP to beta-actin level at 5 uM by western blot analysis (reference value: 1); format: functional
MCF7 [12] = experiment: Down regulation of Nanog expression in human MCF7 cells at 5 uM by Western blot analysis; format: functional
Method in brief: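 MCF-7 cells were treated and lysates probed by Western blot for CSC-related markers, with β-actin as loading control. Band densitometry was normalized to DMSO-treated samples.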

MCF7 [13] = experiment: Inhibition of mammosphere formation in human MCF7 cells assessed as ratio of Nanog to beta actin level at 5 uM by Western blot analysis (Rvb= 1); format: functional; method in brief: as §1
BT-549 [14] = experiment: Effect on epithelial-mesenchymal transition in human BT549 cells assessed as ratio of E-cadherin to beta-actin level at 5 uM by Western blot analysis (reference value: 1); format: functional
MDA-MB-231 [15] = experiment: Induction of apoptosis in nuclear fractions of human MDA-MB-231 cells assessed as ratio of PARP to beta-actin level at 5 uM by western blot analysis (reference value: 1); format: functional

SMILES: C=C(c1ccc(C(=O)NCCN2CCCC2)cc1)c1cc2c(cc1C)C(C)(C)CCC2(C)C
- Ratio (MCF7 [1]): 0.8
- Activity (MCF7 [2]): 40%
- Activity (MDA-MB-231 [3]): 60%
- EC50 (MDA-MB-231 [4]): < 10 µM
- EC50 (BT-549 [5]): < 10 µM
- Ratio (MDA-MB-231 [6]): 3.4
- Ratio (BT-549 [7]): 2.1
- Ratio (MCF-10A [8]): 1
- Ratio (MCF-10A [9]): 1
- Ratio (MCF7 [10]): 1.2
- Ratio (MDA-MB-231 [11]): 1.5
- Activity (MCF7 [12]): 20%
- Ratio (MCF7 [13]): 0.8
- Ratio (BT-549 [14]): 6.3
- Ratio (MDA-MB-231 [15]): 0.9
